PubChem BioAssay AID493016 (Southern Research Specialized Biocontainment Screening …, 2011)
Active and inactive are the calls of the source.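 How the source made its calls: active means compounds blocking at least half of virus-caused cell death at some tested dose; inactive means the rest.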

System: HEp-2 RSV Long CPE inhibition, luminescence
Test: inhibitors of RSV-induced HEp-2 cell death – RSV Long, synthesized compounds, set 4, dose response (AID 493016)
Summary of the method: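 Material: HEp-2 human cells infected with respiratory syncytial virus strain Long; Probe or stimulus: RSV Long infection at multiplicity of infection 0.45; Dosing: Eight-point twofold series, 50 to 0.39 µM final, 0.5% DMSO; Incubation: six-day compound and virus exposure at 37 °C; Detection: luminescent CPE signal; Replication: triplicate wells per compound concentration.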

SMILES | IC50
O=C([C@@H]1CCCN1S(=O)(=O)c1cccc2cccnc12)N1CCc2ccccc21 | > 50 µM (inactive)
Cc1ccc2c(c1)CCN2C(=O)[C@@H]1CCCN1S(=O)(=O)c1cccc2cccnc12 | > 50 µM (inactive)
CC(C)c1ccccc1NC(=O)[C@@H]1CCCN1S(=O)(=O)c1cccc2cccnc12 | 10.9 µM
O=C(Nc1ccccc1)[C@@H]1CCCN1S(=O)(=O)c1cccc2cccnc12 | > 50 µM (inactive)
COc1ccccc1CNC(=O)C1CCN(S(=O)(=O)c2cccc3nonc23)CC1 | 3.1 µM
Cc1ccc(NC(=O)[C@@H]2CCCN2S(=O)(=O)c2cccc3cccnc23)c(C)n1 | > 50 µM (inactive)
